Hck-Nef inh: inhibitors of human Hck kinase activated by Nef; P08631; Recombinant Hck-YEEI plus Nef, Z-Lyte FRET kinase assay; inhibition, % at 20 µM; 220,000 compounds, 0.68% hits;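 active = Hck-Nef kinase inhibition above about 50%, limit read from the data; inactive = inhibition below that limit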;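 also: 0% = DMSO with Hck plus Nef and 100% = Hck alone without Nef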
Mcl1 Bid PPI: disrupts binding of human Mcl-1 to Bid peptide; Q07820; TR-FRET Mcl-1/Bid-Dy647 peptide binding, 1536-well; inhibition, % at 21.7 µM; 220,000 compounds, 0.97% hits; AID 1021;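 active = compounds that cut the binding signal by more than half at the single screening dose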;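 also: His-tagged Mcl-1 with europium anti-His antibody binding Bid BH3 peptide; 0% = Mcl-1 plus peptide wells and 100% = peptide-only wells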
Calb biofilm kill: mixtures killing C. albicans biofilm; C. albicans biofilm persisters + clotrimazole, fluorescence viability; primary screen in compound mixtures of four per well; 120,000 compounds, 0.02% hits; inhibition, % at 7.6 µM;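 active = inhibition above 30.3% in the primary screen of four-compound pools, then above 30% when the compound was retested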;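 also: compounds exposed to preformed 24 h biofilms for 48 h; 0% = untreated biofilm control and 100% = clotrimazole plus chlorhexidine kill blank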
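Test system: C. albicans biofilms. Buffer or medium: RPMI/MOPS medium, pH 7.0. Timing: 48 h compound exposure at 37 °C. Technique: Alamar Blue fluorescence. Evaluation: percent inhibition of biofilm viability.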
14-3-3 Bad PPI: disrupts binding of bovine 14-3-3 zeta to phospho-Bad peptide. TR-FRET 14-3-3zeta/Dy647-pBad peptide displacement, 1 h. AID 781. 220,000 compounds, 0.71% hits. inhibition, % at 21.7 µM;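 active = inhibition above about 70%, limit read from the data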;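 also: 0% = full 14-3-3 plus peptide FRET controls and 100% = background without 14-3-3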
Target sequence (P63103 whole entry, looked up): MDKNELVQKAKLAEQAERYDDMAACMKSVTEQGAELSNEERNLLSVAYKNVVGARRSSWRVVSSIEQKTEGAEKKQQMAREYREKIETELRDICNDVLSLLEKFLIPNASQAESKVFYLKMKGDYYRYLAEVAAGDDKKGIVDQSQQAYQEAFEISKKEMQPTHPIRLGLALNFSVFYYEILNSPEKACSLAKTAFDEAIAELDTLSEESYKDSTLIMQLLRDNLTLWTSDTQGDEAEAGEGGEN
Mcl1-Noxa inh: Mcl-1/Noxa interaction inhibition. Q07820. inhibition, % at 21.7 µM. TR-FRET Mcl-1/Noxa peptide binding, 2 h. 220,000 compounds, 1.5% hits;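 active = compounds that cut the protein-peptide binding signal by more than 50% relative to plate controls in a single-dose test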;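 also: His-tagged Mcl-1 with rhodamine Noxa BH3 peptide and terbium anti-His antibody; 0% = Mcl-1 plus Noxa peptide wells and 100% = peptide-only wells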
Bim-Mcl-1: disrupts Bim peptide binding to human Mcl-1; Q07820; Bead-based flow cytometry, Bim peptide-Mcl-1 binding; inhibition, % at 10 µM; 190,000 compounds, 0.1% hits; in the data active = inhibition above about 40%;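 also: 0% = no compound tracer wells and 100% = peptide blocker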
Hck-Nef confirm: confirmation of Hck-Nef kinase inhibitors; shares compounds with Hck-Nef inh; Recombinant Hck-YEEI:Nef, Z-Lyte FRET kinase assay; calls only at 10 µM; 1,300 compounds, 28% hits;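 active = average inhibition of at least 50%, with Z-scores no higher than 3 in both the phospho-tyrosine peptide and fluorescence counterscreens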
Active calls of the source: *; i = inactive; · = no result given; + = active, no number; [ ] = remark or other dose. An excerpt weighted towards active compounds, which were near 3.2% of everything screened.

SMILES	Hck-Nef inh	Mcl1 Bid PPI	Calb biofilm kill	14-3-3 Bad PPI	Mcl1-Noxa inh	Bim-Mcl-1	Hck-Nef confirm
O=C(CN1C(=O)C2C3C=CC(C3)C2C1=O)N1CC=C(c2ccccc2)CC1 (stereo not drawn)	-1	-15	·	8	-7	-2	·
O=S1(=O)C=CC(c2ccccc2)C1 (stereo not drawn)	17	-40	28	6	8	·	·
COc1ccc2nc(C)cc(SCC(=O)Nc3c(C)cc(C)cc3C)c2c1	51*	-9	·	67	-4	2	i
Nc1cc(C(=O)O)c(N)c2c1C(=O)c1ccccc1C2=O	62*	-86	19	6	96*	·	i
Cc1ccccc1NC(=O)CSc1ccncc1	-9	-8	14	-1	1	·	·
Cc1cc(NC(=O)c2ccc(S(=O)(=O)N3CCOCC3)cc2)no1	21	-12	7	-18	12	-2	·
CC(C)n1nnnc1SCC(=O)N1CCOCC1	-2	-17	·	-5	-16	1	·
C/C(N)=C(/C#N)C(=O)CSc1nc2ccccc2c(=O)n1Cc1ccc(C)cc1	55*	-24	9	29	-93	2	i
CCOC(=O)c1c(NC(=O)/C=C\C(=O)O)sc(C)c1-c1ccccc1	57*	-3	7	4	6	-3	+
Cc1cccc(-n2cnc3c(sc4nc(N5CCOCC5)c5c(c43)CCCC5)c2=O)c1	6	8	8	1	0	·	·
COc1ccc2nc(C)cc(SCC(=O)N/N=C/c3ccccc3)c2c1	13	8	-2	24	-14	-4	·
Cc1nc2ccccc2nc(=O)c1NNc1ccccc1	101*	-13	14	-8	13	-1	+
O=C1CSC(=S)N1/N=C/c1ccc(Cl)c([N+](=O)[O-])c1	80*	-82	2	-3	-37	·	+
COc1cc(OC)c(N(C)S(=O)(=O)c2cccc(C(=O)Nc3nnc(C4CC4)s3)c2)cc1Cl	15	-11	17	1	4	·	·
CC(=O)Nc1sc(N/N=C/c2ccc(O)cc2)nc1-c1ccc(C)cc1	69*	-85	18	8	89*	·	i
CCC(COC(=O)Nc1ccccc1)NC(=O)OC(C)C (stereo not drawn)	15	-14	-3	-6	8	1	·
Cc1ccc(C2=NOC(=O)/C2=C\C=C\c2ccccc2)cc1	56*	-31	-1	-5	34	-4	i
Cc1c2c(=O)n(-c3nc4ccccc4s3)nc-2cc(O)n1Cc1ccccc1	84*	-99	1	-8	73*	·	i
COc1ccc(OC)c(C2C(C(=O)Nc3nc4ccccc4s3)=C(C)NC3=C2C(=O)CCC3)c1 (stereo not drawn)	43	-46	·	-3	13	0	·
CCOC(=O)C1C(=O)CC(C)(O)C(C(=O)OCC)C1c1ccc([N+](=O)[O-])cc1 (stereo not drawn)	10	2	8	5	4	·	·
Cc1ccc(S(=O)(=O)Nc2ccc(N(C)C)cc2)cc1	85*	-3	12	6	73*	0	i
O=[N+]([O-])c1cccc(C(=Nc2ccccc2)NO)c1	4	-24	1	2	7	-4	·
Nc1c(C(=O)O)ccc2c1C(=O)c1ccccc1C2=O	14	-33	11	-1	26	2	·
COc1ccccc1/C=N\Nc1cn[nH]c(=O)c1Cl	61*	-7	15	-6	11	-2	i
COc1ccc(S(=O)(=O)N2CCN(Cc3c[nH]c4ccccc34)CC2)cc1	4	-14	·	-9	6	-2	·
CCc1ccccc1NC(=O)CSc1ccsc1[N+](=O)[O-]	5	-57	8	-5	54*	-3	·
Cc1c(NC(=O)c2cc(-c3ccccc3O)on2)c(=O)n(-c2ccccc2)n1C	8	-33	16	1	-3	·	·
CC(/C=N/n1c(COc2ccccc2)n[nH]c1=S)=C\c1ccco1	50*	-30	17	-5	10	·	i
CC(C)N=c1c([N+](=O)[O-])nn(C)n1O	-4	-4	20	-6	2	-1	·
CC(O)C(C(=O)OCc1ccc([N+](=O)[O-])cc1)N1C(=O)c2ccccc2C1=O (stereo not drawn)	71*	-28	2	10	7	-4	i

Screening results (PubChem)
